The values below come from ChEMBL document CHEMBL3244011, “(Aryloxy)[p-(aryloxy)phenyl]- and (aryloxy)[p-(arylthio)phenyl]acetic acids and esters as hypolipidemic agents” (1979).

Holding throughout (type): functional
Parameters in all cases: scale not given: the % may be the effect or the level left

Assay [1] concerns Rattus norvegicus. Nature of the assay: Hypolipidemic activity in COBBS-CD rat assessed as reduction in serum sterol level at 0.1% administered with chow diet after 5 days relative to control. An outline of the steps:
(§1)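 Male COBBS-CD rats, four per treated group and eight per control group. The compound was mixed into ground rat chow at 0.1, 0.03 or 0.01% w/w (about 100, 30 and 10 mg/kg). Control chow received only the mixing solvent (methanol-chloroform 1:3 v/v). Food and water were ad libitum for 5 days, then rats were decapitated and blood collected. Serum sterols were measured by an automated method and expressed relative to controls; ± values are SD.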

Assay [2] relates to Rattus norvegicus. Nature of the assay: Hypolipidemic activity in COBBS-CD rat assessed as reduction in serum triglyceride level at 0.3% administered with chow diet after 5 days relative to control.
For assay [3], the system named is Rattus norvegicus. Kind of assay: Hypolipidemic activity in COBBS-CD rat assessed as reduction in serum triglyceride level at 0.1% administered with chow diet after 5 days relative to control. The method, boiled down: (§2)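 The compound was given in ground chow at 0.1, 0.03 or 0.01% w/w (about 100, 30 and 10 mg/kg) to male COBBS-CD rats (n=4; solvent-chow controls n=8) for 5 days ad libitum. Rats were killed by decapitation and blood collected. Serum triglycerides were assayed by an automated method and compared with controls; ± values are SD.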

Assay [4] relates to Rattus norvegicus. Kind of assay: Hypolipidemic activity in COBBS-CD rat assessed as reduction in serum sterol level at 0.3% administered with chow diet after 5 days relative to control.
For assay [5], the system named is Rattus norvegicus. Kind of assay: Hypolipidemic activity in COBBS-CD rat assessed as reduction in serum triglyceride level at 0.03% administered with chow diet after 5 days relative to control. An outline of the steps:
as §2

Assay [6] deals with Rattus norvegicus. Nature of the assay: Hypolipidemic activity in COBBS-CD rat assessed as reduction in serum triglyceride level at 0.01% administered with chow diet after 5 days relative to control. An outline of the steps: as §2
For assay [7], the system named is Rattus norvegicus. Kind of assay: Hypolipidemic activity in COBBS-CD rat assessed as reduction in serum sterol level at 0.03% administered with chow diet after 5 days relative to control. An outline of the steps: as §1
Assay [8] concerns Rattus norvegicus. Kind of assay: Hypolipidemic activity in COBBS-CD rat assessed as reduction in serum sterol level at 0.01% administered with chow diet after 5 days relative to control. An outline of the steps: as §1

Consider `CCOC(=O)C(C)(C)Oc1ccc(Cl)cc1` [CLOFIBRATE], for which the Activity in the assay on Rattus norvegicus [1] amounted to 0%; in the assay with Rattus norvegicus [2], 58%; in the assay with Rattus norvegicus [3], 30%; in the assay with Rattus norvegicus [4], 19%.

For the compound `COC(=O)C(Oc1ccc2c(c1)CCC2)c1ccc(Oc2ccc(Cl)cc2)cc1` (stereo not given), the Activity came to 25% with Rattus norvegicus [1]; 51% in the assay with Rattus norvegicus [5]; 37% in the assay on Rattus norvegicus [6]; 30% with Rattus norvegicus [7]; 52% with Rattus norvegicus [3]; 26% in the assay with Rattus norvegicus [8].

As to `COC(=O)C(Oc1ccc(C2CCCCC2)cc1)c1ccc(Oc2ccc(C(C)(C)C)cc2)cc1` (stereo not given), the Activity is on record as 33% with Rattus norvegicus [1]; 49% in the assay on Rattus norvegicus [5]; 29% with Rattus norvegicus [6]; 16% in the assay with Rattus norvegicus [7]; 52% in the assay with Rattus norvegicus [3]; -5% in the assay with Rattus norvegicus [8].

For `COC(=O)C(Oc1ccccc1)c1ccc(Oc2ccc(Cl)cc2)cc1` (stereo not given), the Activity with Rattus norvegicus [1] turned out to be 31%; with Rattus norvegicus [5], 67%; with Rattus norvegicus [6], 77%; in the assay with Rattus norvegicus [7] it was 18%; in the assay on Rattus norvegicus [3], 68%; with Rattus norvegicus [8] it was 18%.

Regarding `COC(=O)C(Oc1ccc(C2(C)CCCCC2)cc1)c1ccc(Oc2ccc(Cl)cc2)cc1` (stereo not given), the Activity in the assay with Rattus norvegicus [1] worked out at 18%; in the assay on Rattus norvegicus [5], 70%; with Rattus norvegicus [6], 64%; with Rattus norvegicus [7], 13%; with Rattus norvegicus [3] it was 65%; in the assay with Rattus norvegicus [8] it was 26%.

As to `COC(=O)C(Oc1ccc(NC(C)=O)cc1)c1ccc(Oc2ccc(Cl)cc2)cc1` (stereo not given), the Activity with Rattus norvegicus [1] was -3%; in the assay with Rattus norvegicus [5], -20%; in the assay on Rattus norvegicus [6], -9%; in the assay on Rattus norvegicus [7], -11%; with Rattus norvegicus [3], 13%; in the assay on Rattus norvegicus [8], -4%.

For `COC(=O)C(Oc1ccc(C23CC4CC(CC(C4)C2)C3)cc1)c1ccc(Oc2ccc(Cl)cc2)cc1` (stereo not given), the Activity in the assay on Rattus norvegicus [1] stood at 3%; in the assay with Rattus norvegicus [5], 29%; in the assay with Rattus norvegicus [6] it was 11%; with Rattus norvegicus [7], 16%; with Rattus norvegicus [3], 17%; in the assay with Rattus norvegicus [8], 14%.

On to `COC(=O)C(Oc1ccc(C(C)(C)C)cc1)c1ccc(Sc2ccc(Cl)cc2)cc1` (stereo not given), for which the Activity with Rattus norvegicus [1] came out at 12%; in the assay with Rattus norvegicus [5], 56%; with Rattus norvegicus [6], 45%; with Rattus norvegicus [7], 27%; in the assay on Rattus norvegicus [3] it was 59%; in the assay on Rattus norvegicus [8], 10%.

Turning to `COC(=O)C(Oc1ccc(Cl)cc1)c1ccc(Oc2ccc(Cl)c3ccccc23)cc1` (stereo not given), the Activity stood at 23% in the assay on Rattus norvegicus [1]; 12% in the assay with Rattus norvegicus [5]; 33% with Rattus norvegicus [6]; 17% in the assay with Rattus norvegicus [7]; 38% with Rattus norvegicus [3]; 6% in the assay with Rattus norvegicus [8].

As to `COC(=O)C(Oc1ccc(Cl)cc1)c1ccc([S+]([O-])c2ccc(Cl)cc2)cc1` (stereo not given), the Activity with Rattus norvegicus [1] is 31%; with Rattus norvegicus [5] it was 35%; in the assay with Rattus norvegicus [6], 12%; with Rattus norvegicus [7] it was 11%; in the assay with Rattus norvegicus [3], 55%; with Rattus norvegicus [8], 15%.

In the case of `COC(=O)C(Oc1cccc(C(F)(F)F)c1)c1ccc(Oc2ccc(Cl)cc2)cc1` (stereo not given), the Activity is 28% in the assay on Rattus norvegicus [1]; 47% in the assay on Rattus norvegicus [5]; 18% in the assay with Rattus norvegicus [6]; 16% with Rattus norvegicus [7]; 61% in the assay with Rattus norvegicus [3]; -6% with Rattus norvegicus [8].

Take `O=C(O)C(Oc1ccc(Cl)cc1)c1ccc(Oc2ccc(Cl)cc2)cc1` (stereo not given): the Activity in the assay with Rattus norvegicus [1] turned out to be 31%; with Rattus norvegicus [5], 50%; in the assay with Rattus norvegicus [6] it was 34%; in the assay with Rattus norvegicus [7], 23%; with Rattus norvegicus [3], 60%; in the assay with Rattus norvegicus [8], 12%.
